Structures are written as SMILES. Hit rate of the full screen: of about 2,500 compounds, about 460 (18%) were called active.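 The calls were made as follows: active = mean activation above a cutoff of low control average plus 3 SD from the earlier screen (cut at about 12% in these data); inactive = the rest.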 Only a sample is shown.

The nature of the test: IANBD-channel fluorescence artefacts in buffer – biochemical, artefact control for cardiac RTF calcium sensitizer project, confirmation (AID 504382). Conditions: IANBD fluorescence interference counterscreen, EC20 Ca2+, at 7.2 µM, hits give high values, scaled: EC20 calcium 0, EC100 calcium 100. The method, boiled down:
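Medium: MOPS buffer, 190 mM, with KCl, MgCl2, EGTA, NTA, DTT, pH 7.20; Dosing: one dose of 7.2 µM, 0.7% DMSO; Probe or stimulus: calcium at EC20 level, 0.472 mM final; Incubation: 15 min, 25 °C; Evaluation: compound fluorescence interference relative to control well signal range; Signal: fluorescence, 480/540 nm.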
On to `CC1CC(C)(C)NC(=S)N1CCCC(=O)Nc1ccccc1F` (centres undefined), for which the fluorescence artifact activation is 0.07% (inactive).

In the case of `Cc1onc(-c2ccccc2)c1C(=O)Nc1nc(-c2cc(F)ccc2F)cs1`, the fluorescence artifact activation was 0.13% (inactive).

`CCCCN(Cc1ccccc1)S(=O)(=O)c1ccc2c(c1)n(C)c(=O)c(=O)n2C`: the fluorescence artifact activation was 0.08% (inactive).

For the compound `CCCC1C(c2ccccc2)C(C#N)(C#N)C2(C#N)CC1(N)NC2=O` (centres undefined), the fluorescence artifact activation was 0.01% (inactive).

Take `S=C1NC2=C(CCC/C2=C\c2ccccc2)C(c2ccccc2)N1` (centres undefined): the fluorescence artifact activation is 0.06% (inactive).

`c1ccc2c(c1)CN1CCCC1=N2`: the fluorescence artifact activation was -0.08% (inactive).

In the case of `CCc1ccc[n+](-c2[nH]c(=O)sc2/C=N/NC([S-])=Nc2ccccc2)c1`, the fluorescence artifact activation is 19.1% (active).

On to `CCC(=O)Nc1ccc2oc(-c3cccnc3)nc2c1`, for which the fluorescence artifact activation is 77.1% (active).

For the compound `Cc1cc2nc3c(=O)n(CCc4ccccc4)c(=O)[nH]c3nc2cc1N`, the fluorescence artifact activation was 0.7% (inactive).

For the compound `Fc1ccc(-c2nc3ccncc3[nH]2)cc1`, the fluorescence artifact activation was 1.25% (inactive).

In the case of `CCS(=O)(=O)N1Cc2ccccc2CC1C(=O)Nc1ccc(OC)cc1OC` (centres undefined), the fluorescence artifact activation is 0.07% (inactive).

With `O=C(NN1C(=O)c2ccccc2NC1c1ccco1)c1ccccc1` (centres undefined), the fluorescence artifact activation is 0.03% (inactive).

Turning to `Oc1cccc(Nc2nc(O)c(/C=C3\C=Nc4ccccc43)s2)c1`, the fluorescence artifact activation was 43% (active).

With `N#Cc1cc(C(=O)c2ccccc2O)cn(-c2nccs2)c1=O`, the fluorescence artifact activation is 12.1% (active).

In the case of `COC(=O)c1ccc(Oc2c(F)c(F)nc(N3CCOCC3)c2F)cc1`, the fluorescence artifact activation was -0.07% (inactive).

Turning to `CC(C)CC[n+]1ccccc1/C=C/c1ccc(N(C)C)cc1`, the fluorescence artifact activation is -0.07% (inactive).

Regarding `CCOc1cc(/C=C(\C#N)c2nc(-c3cccs3)c(NC(C)=O)s2)ccc1O`, the fluorescence artifact activation is -0.03% (inactive).

As to `Cc1cc(/C=C2/C(=O)N(C)C(=S)N2C)ccc1N1CCCC1`, the fluorescence artifact activation was 23.6% (active).

In the case of `CCN(c1ccc(N=Cc2c(O)n(Cc3ccc(OC)cc3)c(=O)c3ccccc23)cc1)C(C)C`, the fluorescence artifact activation is 2.13% (inactive).

For the compound `O=C(Cc1ccccc1)Nc1cccc(-c2nc3ncccc3o2)c1`, the fluorescence artifact activation was 0.02% (inactive).

As to `O=C(/C=C/c1ccccc1[N+](=O)[O-])Nc1cccnc1`, the fluorescence artifact activation is 0.87% (inactive).

On to `COc1cccc(/C=N/c2nc3ccccc3[nH]2)c1O`, for which the fluorescence artifact activation is 0.01% (inactive).

As for `CCOC(=O)c1c(NC(=S)N2CCN(C)CC2)sc2c1CCN(C(=O)OCC)C2`, the fluorescence artifact activation was 1.28% (inactive).

For the compound `CC1(C)CC(=O)C(CC2CCCCC2=O)C(=O)C1` (centres undefined), the fluorescence artifact activation is 0.76% (inactive).

As to `COc1cc(N2CCCC2)c(OC)cc1/C=C(/C#N)c1cccc(Br)c1`, the fluorescence artifact activation is -0.03% (inactive).

For the compound `CC(C)Oc1ccc(/C(O)=C2/C(=O)C(=O)N(CCN3CCNCC3)C2c2cccc([N+](=O)[O-])c2)cc1` (centres undefined), the fluorescence artifact activation was 1.8% (inactive).

As for `Cc1cccc(N=Cc2[nH]c3ccc(Br)c(Cl)c3c2O)c1`, the fluorescence artifact activation was 0.01% (inactive).

Take `CCOC(=O)c1c(NC(=O)COC(=O)Cc2ccccc2[N+](=O)[O-])sc(C(=O)N(C)C)c1C`: the fluorescence artifact activation is -0.03% (inactive).

For the compound `CCCNC(=S)N1CCC(NC(=O)C23CC4CC(CC(C4)C2)C3)CC1`, the fluorescence artifact activation is 0.09% (inactive).

As to `CCN(CC)C(=O)C(=O)c1c(-c2ccccc2)[nH]c2ccccc12`, the fluorescence artifact activation is 6.52% (inactive).

With `Cc1nn(-c2ccccc2)c(N2CCCC2)c1/C=C1\N=C(c2ccc(OC(C)C)cc2)OC1=O`, the fluorescence artifact activation is 0.42% (inactive).

For `CCCCCC(C)NC(=S)NC(=O)c1cc(S(=O)(=O)N2CCOCC2)ccc1C` (centres undefined), the fluorescence artifact activation was 0.05% (inactive).

Take `Cc1ccc(/C=C2\CCC3=C2OC(N)=C(C#N)C3c2ccc(C)cc2)cc1` (centres undefined): the fluorescence artifact activation is 0.12% (inactive).

In the case of `Cc1[nH]nc2c1C(c1cc(Br)cs1)C(C#N)=C(N)O2` (centres undefined), the fluorescence artifact activation was 0.04% (inactive).

As for `CCCOc1ccc(Cn2c(=O)oc3ccc(C)cc32)cc1OC`, the fluorescence artifact activation is 6.44% (inactive).

Take `CCN1CC=C2C(C#N)=C(N)C(C#N)(C#N)C(CCc3ccccc3)C2C1` (centres undefined): the fluorescence artifact activation is 0.03% (inactive).

Take `N#C/C(=C\c1coc2ccc(O)cc2c1=O)C(=O)Nc1nc2ccccc2s1`: the fluorescence artifact activation was 1.92% (inactive).

Take `O=C(Cn1cnc2c(cnn2-c2ccccc2)c1=O)Nc1ccc(S(=O)(=O)N2CCOCC2)cc1`: the fluorescence artifact activation is 7.41% (inactive).

As to `N#CCC(=O)N/N=C/c1ccc(N2N=C(c3ccccc3)CC2c2ccccc2)cc1` (centres undefined), the fluorescence artifact activation was -0.02% (inactive).

In the case of `COCCN1C(=O)/C(=C/c2ccc(N3CCCC3)cc2)SC1=S`, the fluorescence artifact activation is 0.34% (inactive).

Take `O=C(c1ccccc1)c1ccc(O)cc1O`: the fluorescence artifact activation is 24.9% (active).

`CC(C)Cn1c(N)c(C(=O)COC(=O)c2cc(F)cc(F)c2)c(=O)n(C)c1=O`: the fluorescence artifact activation was 40.2% (active).

Regarding `CC(C)(C)NC(=O)CSc1nnc(-c2ccccn2)n1-c1ccccc1`, the fluorescence artifact activation was 0.09% (inactive).

Take `CCOC(=O)C1(Cc2cccc(OC)c2)CCN(Cc2ccon2)CC1`: the fluorescence artifact activation was 1.14% (inactive).

Regarding `O=S(=O)(c1ccc(NC(=S)Nc2ccccc2)cc1)N1CCOCC1`, the fluorescence artifact activation was 0.1% (inactive).

For `Cc1ccc(C(=O)Nc2ccc3c(c2)ncn3C)cc1`, the fluorescence artifact activation was 2.41% (inactive).

As to `CN(C)c1ccc(/C=C2\N=C(C(C)(C)C)OC2=O)cc1`, the fluorescence artifact activation is 0.15% (inactive).

Turning to `CN(C)c1ccc(/C=C(/C(=O)c2ccc(Cl)cc2Cl)n2cncn2)cc1`, the fluorescence artifact activation was -0.05% (inactive).

As to `CCC(C)NC(=O)C1CC(=O)N(CCc2ccc(F)cc2)C1` (centres undefined), the fluorescence artifact activation was 111% (active).

As for `C=CCOc1ccc(Br)cc1CNCC`, the fluorescence artifact activation was 6.82% (inactive).

On to `CC(C)(C)c1ccc(C(=O)NC(=S)Nc2ccc(N3CCOCC3)cc2)cc1`, for which the fluorescence artifact activation is 0.09% (inactive).

For `CN1CCc2c(sc(/N=C/c3cccs3)c2C(N)=O)C1`, the fluorescence artifact activation is -0.06% (inactive).

As for `COc1ccc(NC(=O)CS(=O)(=O)c2cccc(Cl)c2)cc1`, the fluorescence artifact activation is 0.13% (inactive).

As to `O=C(Nc1ccc(F)cc1F)c1ccc(COc2c(F)c(F)cc(F)c2F)o1`, the fluorescence artifact activation was -0.01% (inactive).

For `CCN(CC)c1ccc(C=C2SC(=S)NC2=O)cc1`, the fluorescence artifact activation was 19.1% (active).

Consider `CCN1C(=O)/C(=C/C=C2/SCCN2C)SC1=S`, for which the fluorescence artifact activation is 10.2% (inactive).

For `Clc1ccc(-c2cn3nc4c(nc3n2)CCCC4)cc1`, the fluorescence artifact activation was 0.71% (inactive).

Take `CCN(CC)c1ccc(/C=c2\sc3nc4ccccc4n3c2=O)c(O)c1`: the fluorescence artifact activation was 3.44% (inactive).

With `COc1ccc(C2=NN(C(=O)COC(=O)c3ccc(NC(=O)CC#N)cc3)C(c3ccco3)C2)cc1` (centres undefined), the fluorescence artifact activation is 2.58% (inactive).

`CCCCc1ccc(NC(=O)c2cnccn2)cc1`: the fluorescence artifact activation is 9.08% (inactive).

For the compound `Cc1ccc(NC(=O)CN(C)c2ccc(S(=O)(=O)N3CCCC3)cn2)cc1`, the fluorescence artifact activation was 18.6% (active).

As for `CN(C)c1ccc(/C=C/c2cc[n+](C)c3ccccc23)cc1`, the fluorescence artifact activation is 0.06% (inactive).

`CC(=O)n1c(C=Nc2ccc(Cl)cc2)c(O)c2ccccc21`: the fluorescence artifact activation was 0.42% (inactive).

On to `O=C(O)c1ccc(NC(=S)NC(=O)c2ccc(-c3ccccc3)cc2)cc1`, for which the fluorescence artifact activation is 9.94% (inactive).

In the case of `CCn1c(SCC(=O)NNC(=O)c2ccco2)nnc1-c1ccco1`, the fluorescence artifact activation was -0.04% (inactive).

In the case of `CC(C)C(=O)c1cc2c(cc1NC(=O)c1ccccc1)OCCO2`, the fluorescence artifact activation is 0.02% (inactive).

As to `CCOCCc1nnc(NC(=O)COC)s1`, the fluorescence artifact activation is 0.06% (inactive).

In the case of `Cc1ccc(CSc2nnc(SCC(=O)N/N=C/c3ccccc3OCC(=O)O)s2)cc1`, the fluorescence artifact activation is 4.19% (inactive).

Turning to `O=C(NCCc1ccccc1)c1ccc(Cl)nc1`, the fluorescence artifact activation is 5.54% (inactive).

For the compound `Cc1cc(Cl)ccc1OCC(=O)Nc1nc(-c2cccs2)cs1`, the fluorescence artifact activation is 0.04% (inactive).

With `Oc1[nH]c2ccccc2c1N=Nc1ccccc1Cl`, the fluorescence artifact activation is 0.13% (inactive).

On to `CCOC(=O)c1sc(-c2ccc(F)cc2)cc1NC(=O)Nc1ccccc1OC`, for which the fluorescence artifact activation is 7.09% (inactive).

Regarding `CC1CC(C)CN(C(=O)COC(=O)CCc2nc3ccccc3c(=O)[nH]2)C1` (centres undefined), the fluorescence artifact activation is -0.03% (inactive).

As for `NS(=O)(=O)c1ccc(NCc2c(F)cccc2Cl)cc1`, the fluorescence artifact activation was 24.7% (active).

`CCCc1cc(=O)oc2c3c(cc(OCC(=O)N[C@@H](CSC)C(=O)O)c12)OC(C)(C)CC3`: the fluorescence artifact activation was 14.3% (active).

As to `C=CCn1c(SCC(=O)Nc2nccs2)nnc1-c1ccco1`, the fluorescence artifact activation was 0.29% (inactive).

Turning to `CCOC(=O)c1cc(C#N)c(SCC(=O)c2cc(C#N)c(SC)nc2C)[nH]c1=O`, the fluorescence artifact activation was 6.31% (inactive).

As for `Oc1[nH]c2ccccc2c1N=Nc1cccc(Cl)c1`, the fluorescence artifact activation is 0.77% (inactive).

As for `COC(=O)C(C)n1cnc2c(nnn2Cc2ccc(Cl)cc2)c1=O` (centres undefined), the fluorescence artifact activation is 0.03% (inactive).

In the case of `C(=N\Nc1nnnn1-c1ccccc1)/c1ccncc1`, the fluorescence artifact activation was 0.02% (inactive).

For `COc1ccc(-c2ccc(C3C(C#N)=C(N)Oc4n[nH]c(C)c43)o2)cc1` (centres undefined), the fluorescence artifact activation was 14.3% (active).

For the compound `O=C(Nc1ccccc1)C1=C[C@H](c2ccc3c(c2)OCO3)C[C@H](OCCCCO)O1`, the fluorescence artifact activation was 1.74% (inactive).

Turning to `Cc1cc(-n2c(=O)c(C#N)cc3c(=O)n4ccccc4nc32)no1`, the fluorescence artifact activation was 0.34% (inactive).

Take `N#Cc1c(NC(=O)/C=C/C(=O)O)sc2c1CCN(Cc1ccccc1)C2`: the fluorescence artifact activation is 0.08% (inactive).

Turning to `O=C1CSC(=S)N1c1ccc(O)cc1`, the fluorescence artifact activation is 0.03% (inactive).

In the case of `Nc1c(C(=O)c2ccc(Cl)cc2)sc2nsc(SCCN3CCOCC3)c12`, the fluorescence artifact activation was 0.08% (inactive).

As for `O=C(COc1ccc(Cl)cc1[N+](=O)[O-])N1CCCCC1`, the fluorescence artifact activation is 18.1% (active).

`CCOC(=O)NC1(C(F)(F)F)C(=O)NC(C)=C1C(=O)OC` (centres undefined): the fluorescence artifact activation was 5.24% (inactive).

Consider `O=C(NC1CCCCC1)c1cc2nc3c(c(C(F)(F)F)n2n1)CCCC3`, for which the fluorescence artifact activation was 7.01% (inactive).

Take `O=C1c2ccsc2SCCN1Cc1ccc(F)cc1`: the fluorescence artifact activation is 7.58% (inactive).

Consider `CCOC(=O)c1[nH]c2ccc(OCC)cc2c1CCCN1C(=O)c2ccccc2C1=O`, for which the fluorescence artifact activation was 87.1% (active).

Turning to `CCN1C(=O)/C(=C/N2CCc3ccccc32)SC1=S`, the fluorescence artifact activation is 12.6% (active).

`N=C1/C(=C\c2coc3ccccc3c2=O)C(=O)N=C2SC(c3ccncc3)=NN12`: the fluorescence artifact activation is 7.67% (inactive).

For the compound `CC1CC1c1ccc(/C=C(\C#N)C(=O)Nc2ccc(Cl)cc2Cl)o1` (centres undefined), the fluorescence artifact activation is 5.23% (inactive).
